ChEMBL document CHEMBL4831495, “Discovery of novel BCR-ABL PROTACs based on the cereblon E3 ligase design, synthesis, and biological evaluation” (Eur J Med Chem, 2021)

Experiments:
[1] = tested on: K562; test: Antiproliferative activity against human K562 cells assessed as cell growth inhibition measured after 48 hrs by CCK8 assay; assay type: functional, cell-based; conditions: K562, 48 h
Summary of the method: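 Cells were seeded at 3000-20,000 per well and given 3-fold serial dilutions of compound in medium. After 2 days at 37 °C in 5% CO2, CCK-8 reagent was added for 2-4 h and absorbance was read at 450 nm.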

[2] = target: Protein cereblon/Tyrosine-protein kinase ABL1/Breakpoint cluster region protein (Homo sapiens, UniProt P00519+P11274+Q96SW2); test: PROTAC activity at CRBN/Bcr-Abl in human K562 cells assessed as degrading activity by Western blotting analysis; assay type: cell-based
Chain of Protein cereblon/Tyrosine-protein kinase ABL1/Breakpoint cluster region protein (P00519 whole entry): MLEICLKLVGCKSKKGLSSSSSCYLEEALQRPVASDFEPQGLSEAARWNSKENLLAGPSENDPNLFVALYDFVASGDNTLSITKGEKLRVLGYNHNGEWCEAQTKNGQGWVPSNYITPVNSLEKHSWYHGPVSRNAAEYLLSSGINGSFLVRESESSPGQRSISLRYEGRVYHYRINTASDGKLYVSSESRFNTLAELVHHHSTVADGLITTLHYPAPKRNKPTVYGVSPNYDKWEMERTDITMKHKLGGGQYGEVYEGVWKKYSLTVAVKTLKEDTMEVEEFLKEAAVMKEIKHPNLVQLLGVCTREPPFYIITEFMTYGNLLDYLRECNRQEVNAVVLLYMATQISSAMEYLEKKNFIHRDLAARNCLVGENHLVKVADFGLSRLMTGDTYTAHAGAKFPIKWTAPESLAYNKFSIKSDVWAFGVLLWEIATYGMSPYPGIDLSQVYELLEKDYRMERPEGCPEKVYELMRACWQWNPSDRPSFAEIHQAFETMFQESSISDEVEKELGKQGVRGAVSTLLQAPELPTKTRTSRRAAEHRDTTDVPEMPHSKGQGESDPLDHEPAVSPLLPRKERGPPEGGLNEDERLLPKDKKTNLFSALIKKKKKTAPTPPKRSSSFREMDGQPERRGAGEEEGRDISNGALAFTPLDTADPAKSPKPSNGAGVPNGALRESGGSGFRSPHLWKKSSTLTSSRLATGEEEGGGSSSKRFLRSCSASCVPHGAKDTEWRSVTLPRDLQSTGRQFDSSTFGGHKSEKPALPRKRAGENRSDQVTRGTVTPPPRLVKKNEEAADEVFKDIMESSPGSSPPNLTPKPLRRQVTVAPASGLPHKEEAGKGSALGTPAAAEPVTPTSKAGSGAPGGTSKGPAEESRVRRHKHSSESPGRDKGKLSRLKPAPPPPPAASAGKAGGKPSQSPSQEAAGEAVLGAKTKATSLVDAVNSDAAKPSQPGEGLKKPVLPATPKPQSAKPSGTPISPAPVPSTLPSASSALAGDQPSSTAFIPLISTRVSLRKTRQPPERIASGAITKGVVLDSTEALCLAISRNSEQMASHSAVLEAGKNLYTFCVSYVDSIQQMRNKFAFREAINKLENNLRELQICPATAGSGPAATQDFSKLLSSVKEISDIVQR
Chain of Protein cereblon/Tyrosine-protein kinase ABL1/Breakpoint cluster region protein (P11274 whole entry): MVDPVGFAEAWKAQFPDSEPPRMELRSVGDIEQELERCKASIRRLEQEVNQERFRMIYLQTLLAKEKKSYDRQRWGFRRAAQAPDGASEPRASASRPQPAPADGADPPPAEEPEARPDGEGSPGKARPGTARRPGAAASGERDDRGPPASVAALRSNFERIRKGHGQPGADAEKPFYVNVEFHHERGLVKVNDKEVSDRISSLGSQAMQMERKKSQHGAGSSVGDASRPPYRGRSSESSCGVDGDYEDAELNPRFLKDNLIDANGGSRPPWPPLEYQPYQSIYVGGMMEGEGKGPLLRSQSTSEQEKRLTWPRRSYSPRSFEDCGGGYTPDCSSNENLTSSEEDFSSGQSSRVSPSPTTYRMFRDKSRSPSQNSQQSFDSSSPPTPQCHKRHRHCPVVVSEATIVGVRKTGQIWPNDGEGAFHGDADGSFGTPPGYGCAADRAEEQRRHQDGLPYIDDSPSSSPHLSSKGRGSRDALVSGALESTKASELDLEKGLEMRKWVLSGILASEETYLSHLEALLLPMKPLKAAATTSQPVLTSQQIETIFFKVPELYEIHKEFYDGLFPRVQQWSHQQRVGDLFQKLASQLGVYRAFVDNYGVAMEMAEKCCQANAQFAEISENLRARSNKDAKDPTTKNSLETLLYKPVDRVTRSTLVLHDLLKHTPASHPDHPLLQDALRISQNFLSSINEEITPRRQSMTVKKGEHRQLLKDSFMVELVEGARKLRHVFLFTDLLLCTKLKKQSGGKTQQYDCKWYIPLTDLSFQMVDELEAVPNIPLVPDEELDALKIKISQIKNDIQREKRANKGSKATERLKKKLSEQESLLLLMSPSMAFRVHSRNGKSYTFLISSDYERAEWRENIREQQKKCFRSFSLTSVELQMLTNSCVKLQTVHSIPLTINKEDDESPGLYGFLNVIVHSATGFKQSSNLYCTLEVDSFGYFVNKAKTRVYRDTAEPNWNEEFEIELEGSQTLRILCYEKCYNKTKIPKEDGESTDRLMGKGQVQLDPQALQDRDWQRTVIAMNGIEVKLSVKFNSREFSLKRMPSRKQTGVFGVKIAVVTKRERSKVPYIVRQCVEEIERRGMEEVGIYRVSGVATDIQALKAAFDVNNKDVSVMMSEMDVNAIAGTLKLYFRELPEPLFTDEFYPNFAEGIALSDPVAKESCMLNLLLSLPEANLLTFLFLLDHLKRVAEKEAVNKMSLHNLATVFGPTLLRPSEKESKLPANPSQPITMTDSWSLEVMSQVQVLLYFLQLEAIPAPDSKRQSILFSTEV
Chain of Protein cereblon/Tyrosine-protein kinase ABL1/Breakpoint cluster region protein (Q96SW2 whole entry): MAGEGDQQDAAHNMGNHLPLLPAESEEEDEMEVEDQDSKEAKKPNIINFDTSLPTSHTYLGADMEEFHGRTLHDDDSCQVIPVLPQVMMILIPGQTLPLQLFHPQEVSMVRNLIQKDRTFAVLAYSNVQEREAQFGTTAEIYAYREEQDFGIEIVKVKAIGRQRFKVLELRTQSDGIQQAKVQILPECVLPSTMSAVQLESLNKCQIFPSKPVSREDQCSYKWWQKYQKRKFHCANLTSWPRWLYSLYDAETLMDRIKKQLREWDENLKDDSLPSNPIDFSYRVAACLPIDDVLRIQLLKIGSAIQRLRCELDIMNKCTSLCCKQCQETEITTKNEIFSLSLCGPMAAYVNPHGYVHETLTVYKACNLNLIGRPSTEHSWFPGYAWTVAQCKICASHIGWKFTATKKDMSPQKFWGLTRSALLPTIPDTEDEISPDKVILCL

[3] = MRT (0 to t) in Wistar rat at 2 mg/kg, iv by LC-MS/MS analysis; assay type: ADME, organism-based; conditions: in vivo
Summary of the method: (§1)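 Single intravenous dose of 2 mg/kg into the femoral vein of female Wistar rats, given as a solution in NMP/PEG200 (1:9, v/v). Plasma was collected by sublingual vein bleeding at 0.083, 0.25, 0.5, 1, 2, 4, 6, 8, 12 and 24 h from one group of rats (n = 3). Samples were extracted and quantified by LC-MS/MS, LOQ 2.5 ng/mL.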

[4] = Tmax in Wistar rat at 2 mg/kg, iv by LC-MS/MS analysis; assay type: ADME, organism-based; conditions: in vivo; summary of the method: as §1
[5] = AUC (0 to t) in Wistar rat at 2 mg/kg, iv by LC-MS/MS analysis; assay type: ADME, organism-based; design: dose 2 mg/kg; conditions: in vivo; summary of the method: as §1
[6] = Apparent volume of distribution during terminal state in Wistar rat at 2 mg/kg, iv by LC-MS/MS analysis; assay type: ADME, organism-based; conditions: in vivo, read-out: Vz; summary of the method: as §1
[7] = Half life in Wistar rat at 2 mg/kg, iv by LC-MS/MS analysis; assay type: ADME, organism-based; conditions: in vivo; summary of the method: as §1
[8] = Cmax in Wistar rat at 2 mg/kg, iv by LC-MS/MS analysis; assay type: ADME, organism-based; design: route intravenous, dose 2 mg/kg; conditions: in vivo; summary of the method: as §1
[9] = Apparent volume of distribution during steady state in Wistar rat at 2 mg/kg, iv by LC-MS/MS analysis; assay type: ADME, organism-based; conditions: in vivo, read-out: Vdss; summary of the method: as §1
[10] = Clearance in Wistar rat at 2 mg/kg, iv by LC-MS/MS analysis; assay type: ADME, organism-based; conditions: in vivo; summary of the method: as §1
[11] = tested on: K562; test: Antitumor activity against human K562 cells xenografted in NOD-SCID mouse assessed as tumor growth inhibition at 5 mg/kg, po administered daily 10 days; conditions: 240 h, read-out: TGI

Structure (SMILES) | IC50 [1] | DC50 [2] | further results
Cc1nc(Nc2ncc(C(=O)Nc3c(C)cccc3Cl)s2)cc(N2CCN(C(=O)CCOCCNc3cccc4c3C(=O)N(C3CCC(=O)NC3=O)C4=O)CC2)n1 (stereo unspecified) | 18.4 nM | 8.7 nM | 
Cc1nc(Nc2ncc(C(=O)Nc3c(C)cccc3Cl)s2)cc(N2CCN(C(=O)CCc3cccc4c3C(=O)N(C3CCC(=O)NC3=O)C4=O)CC2)n1 (stereo unspecified) | 2.84 nM | 95.4 nM | 
Cc1nc(Nc2ncc(C(=O)Nc3c(C)cccc3Cl)s2)cc(N2CCN(C(=O)CCOCCOCCOCCOCCOCCNc3cccc4c3C(=O)N(C3CCC(=O)NC3=O)C4=O)CC2)n1 (stereo unspecified) | 31.9 nM | 10.8 nM | 
Cc1nc(Nc2ncc(C(=O)Nc3c(C)cccc3Cl)s2)cc(N2CCN(C(=O)CCCCNc3cccc4c3CN(C3CCC(=O)NC3=O)C4=O)CC2)n1 (stereo unspecified) | 4.2 nM | 11.1 nM | 
Cc1nc(Nc2ncc(C(=O)Nc3c(C)cccc3Cl)s2)cc(N2CCN(C(=O)CCCNc3cccc4c3C(=O)N(C3CCC(=O)NC3=O)C4=O)CC2)n1 (stereo unspecified) | 5.5 nM | 7.8 nM | 
Cc1nc(Nc2ncc(C(=O)Nc3c(C)cccc3Cl)s2)cc(N2CCN(CCSc3cccc4c3CN(C3CCC(=O)NC3=O)C4=O)CC2)n1 (stereo unspecified) | 0.51 nM | 2.7 nM | 
Cc1nc(Nc2ncc(C(=O)Nc3c(C)cccc3Cl)s2)cc(N2CCN(C(=O)CCOCCOCCNc3cccc4c3C(=O)N(C3CCC(=O)NC3=O)C4=O)CC2)n1 (stereo unspecified) | 8.05 nM | 17.5 nM | MRT last [3]: 27 min; Tmax [4]: 4.8 min; AUC(0-t) [5]: 496 ng·h/mL; Vd [6]: 3.59 L/kg; half-life [7]: 37.2 min; Cmax [8]: 1140 ng/mL; Vd [9]: 1.93 L/kg; clearance [10]: 67.1 mL/min/kg
Cc1nc(Nc2ncc(C(=O)Nc3c(C)cccc3Cl)s2)cc(N2CCN(CCO)CC2)n1 [DASATINIB] |  |  | inhibition in vivo at 5 mg/kg [11]: 95.1%
Cc1nc(Nc2ncc(C(=O)Nc3c(C)cccc3Cl)s2)cc(N2CCN(C(=O)COc3cccc4c3C(=O)N(C3CCC(=O)NC3=O)C4=O)CC2)n1 (stereo unspecified) | 7 nM | 11.1 nM | 
Cc1nc(Nc2ncc(C(=O)Nc3c(C)cccc3Cl)s2)cc(N2CCN(C(=O)CNc3cccc4c3C(=O)N(C3CCC(=O)NC3=O)C4=O)CC2)n1 (stereo unspecified) | 1.22 nM | 10 nM | 
Cc1nc(Nc2ncc(C(=O)Nc3c(C)cccc3Cl)s2)cc(N2CCN(C(=O)CCCC(=O)Nc3cccc4c3CN(C3CCC(=O)NC3=O)C4=O)CC2)n1 (stereo unspecified) | 1.03 nM | 125 nM | 
Cc1nc(Nc2ncc(C(=O)Nc3c(C)cccc3Cl)s2)cc(N2CCN(C(=O)CSc3cccc4c3C(=O)N(C3CCC(=O)NC3=O)C4=O)CC2)n1 (stereo unspecified) | 3.2 nM | 5.6 nM | 
